ChEMBL document CHEMBL4808192, “Synthesis and biological evaluation of novel imidazo[1,2-a]pyridine-oxadiazole hybrids as anti-proliferative agents: Study of microtubule polymerization inhibition and DNA binding” (Bioorg Med Chem, 2021)
Activity calls are given as the source filed them. The calls are words filed in the database; no cut-off is given here.

Key:
Calf thymus DNA [1] = experiment: Binding affinity to calf thymus DNA assessed as emission spectra at 360 nm at 10 uM measured every 5 mins by fluorescence titration analysis; conditions: Bos taurus
Summary of the method: (§1)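 Fluorescence titration at 25 °C in a 1 cm quartz cuvette. Compound held at 10 μM while CT-DNA was added about 0.5 μM per step. Excitation 250 nm, emission scanned 300–500 nm with the peak followed at 360 nm. Each spectrum is the average of three scans. Cuvettes washed with water and about 0.1 N nitric acid between runs.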

A549 [2] = experiment: Induction of apoptosis in human A549 cells assessed as pre and post apoptotic cells at 2.8 uM measured after 48 hrs by Annexin V-FITC/Propidium iodide staining based flowcytometry analysis (reference value: 0.1%); format: functional
HEK293 [3] = experiment: Cell cycle arrest in human HEK293 cells assessed as accumulation of cells at sub-G1 phase at 2.8 uM measured after 48 hrs by propidium iodide staining based FACS cytometry analysis (reference value: 1%); conditions: hek293, 48 h
[4] = Selectivity index, ratio of IC50 for human HEK293 cells to IC50 for human A549 cells assessed as reduction in cell viability measured after 48 hrs by MTT assay; format: toxicity; conditions: HEK293 cells versus A549 cells, read-out: Ratio IC50
Calf thymus DNA [5] = experiment: Binding affinity to calf thymus DNA assessed as decrease in positive peak intensity at compound:DNA concentration ratio of 1:1 to 1:2 by CD spectroscopy; conditions: Bos taurus
Summary of the method: (§2)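 Circular dichroism of CT-DNA (10 × 10^-6 M) in 100 mM Tris-HCl pH 7.0 at 25 °C. Spectra taken from 220 to 320 nm at CT-DNA:compound molar ratios of 1:0, 1:1 and 1:2. Each spectrum is the average of three scans.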

HEK293 [6] = experiment: Induction of apoptosis in human HEK293 cells assessed as pre and post apoptotic cells at 2.8 uM measured after 48 hrs by Annexin V-FITC/Propidium iodide staining based flowcytometry analysis (reference value: 0.2%); format: cell-based; conditions: hek293, 48 h
HEK293 [7] = experiment: Cell cycle arrest in human HEK293 cells assessed as accumulation of cells at S phase at 2.8 uM measured after 48 hrs by propidium iodide staining based FACS cytometry analysis (reference value: 18.8%); conditions: hek293, 48 h
A549 [8] = experiment: Antiproliferative activity against human A549 cells assessed as reduction in cell viability incubated for 48 hrs by MTT assay; format: functional, cell-based; conditions: A549, 48 h
Summary of the method: (§3)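 Cells grown in medium with 10% FBS and 1% antibiotic-antimycotic at 37 °C, passaged at 80–90% confluence with 0.25% trypsin/1 mM EDTA. Seeded at 1000–4000 cells/well and grown overnight. Medium was then replaced and compounds added at various concentrations for 48 h. MTT (0.5 mg/mL) was added for 4 h at 37 °C, formazan dissolved in DMSO and absorbance read at 570 nm. IC50 is the 50% inhibitory concentration.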

[9] = Selectivity index, ratio of IC50 for human HEK293 cells to IC50 for human PC-3 cells assessed as reduction in cell viability measured after 48 hrs by MTT assay; format: toxicity; conditions: HEK293 cells versus PC-3 cells, read-out: Ratio IC50
Tubulin (Homo sapiens) = Tubulin (Homo sapiens) (UniProt P68371+Q9H4B7+P0DPH7+P68366+Q13509+Q71U36+P04350+Q3ZCM7+P07437+P68363+Q9BQE3+Q6PEY2+Q13885+Q9BVA1+Q9BUF5); experiment: Inhibition of tubulin polymerization in human A549 cells assessed as disruption of microtubule network at IC50 measured after 48 hrs by confocal microscopic analysis; format: cell-based
PC-3 = experiment: Antiproliferative activity against human PC-3 cells assessed as reduction in cell viability incubated for 48 hrs by MTT assay; format: functional, cell-based; conditions: PC-3, 48 h; summary of the method: as §3
Sus scrofa [10] = species: Sus scrofa; experiment: Inhibition of pig brain tubulin polymerization at 1 uM incubated for 1 hr by fluorescence based analysis relative to control; format: tissue-based
Summary of the method: (§4)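 Cell-free fluorescence kit assay with porcine brain tubulin (2 mg/mL) in 80 mM PIPES pH 6.9, 2.0 mM MgCl2, 0.5 mM EGTA, 1.0 mM GTP and glycerol. Compound tested at 0.5, 1, 2, 4 and 8 μM, with a DMSO vehicle and a 3 μM podophyllotoxin reference. Polymerization followed at excitation 360/emission 440 nm for 1 h at 37 °C. Inhibition taken relative to vehicle; IC50 is the concentration giving 50% inhibition of assembly.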

HEK293 [11] = experiment: Cell cycle arrest in human HEK293 cells assessed as accumulation of cells at G2/M phase at 2.8 uM measured after 48 hrs by propidium iodide staining based FACS cytometry analysis (reference value: 16.1%); conditions: hek293, 48 h
A549 [12] = experiment: Cell cycle arrest in human A549 cells assessed as accumulation of cells at subG1 phase at 2.8 uM measured after 48 hrs by propidium iodide staining based FACS cytometry analysis (reference value: 4.2%); format: functional
Sus scrofa [13] = species: Sus scrofa; experiment: Inhibition of pig brain tubulin polymerization at 2 uM incubated for 1 hr by fluorescence based analysis relative to control; format: tissue-based; summary of the method: as §4
Calf thymus DNA [14] = experiment: Binding affinity to calf thymus DNA assessed as hypochromicity at 10 uM measured every 5 mins by fluorescence titration analysis; conditions: Bos taurus; summary of the method: as §1
DU-145 = experiment: Antiproliferative activity against human DU-145 cells assessed as reduction in cell viability incubated for 48 hrs by MTT assay; format: functional, cell-based; conditions: DU-145, 48 h; summary of the method: as §3
Sus scrofa [15] = species: Sus scrofa; experiment: (§5) Inhibition of pig brain tubulin polymerization incubated for 1 hr by fluorescence based analysis; format: tissue-based; summary of the method: as §4
[16] = as §5; format: tissue-based, Sus scrofa; summary of the method: as §4
Sus scrofa [17] = species: Sus scrofa; experiment: Inhibition of pig brain tubulin polymerization at 8 uM incubated for 1 hr by fluorescence based analysis relative to control; format: tissue-based; summary of the method: as §4
A549 [18] = experiment: Induction of apoptosis in human A549 cells assessed as viable cells at 2.8 uM measured after 48 hrs by Annexin V-FITC/Propidium iodide staining based flowcytometry analysis (reference value: 83.1%); format: functional; conditions: read-out: Activity
Calf thymus DNA [19] = experiment: Binding affinity to calf thymus DNA assessed as absorption peak between 310 and 312 nm at 10 uM measured every 5 mins by UV-Vis spectroscopic analysis; conditions: Bos taurus
Summary of the method: (§6)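 UV–Vis titration at 25 °C in a 1 cm quartz cuvette. Compound at about 10 μM (1 mM stock in 1:1 DMSO:water). CT-DNA (1 mM stock in 100 mM Tris-HCl pH 7.0) added about 0.5 μM at a time until the band was unchanged over five successive additions. Spectra recorded from 200 to 400 nm.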

Calf thymus DNA [20] = experiment: Binding affinity to calf thymus DNA assessed as decrease in negative peak intensity at compound:DNA concentration ratio of 1:1 to 1:2 by CD spectroscopy; conditions: Bos taurus; summary of the method: as §2
[21] = Induction of apoptosis in human HEK293 cells assessed as viable cells at 2.8 uM measured after 48 hrs by Annexin V-FITC/Propidium iodide staining based flowcytometry analysis (reference value: 80.2%); format: cell-based; conditions: read-out: Activity
Sus scrofa [22] = species: Sus scrofa; experiment: Inhibition of pig brain tubulin polymerization at 4 uM incubated for 1 hr by fluorescence based analysis relative to control; format: tissue-based; summary of the method: as §4
A549 [23] = experiment: Cell cycle arrest in human A549 cells assessed as accumulation of cells at G2/M phase at 2.8 uM measured after 48 hrs by propidium iodide staining based FACS cytometry analysis (reference value: 10.1%); format: functional
HEK293 [24] = experiment: Cytotoxicity against human HEK293 cells assessed as reduction in cell viability incubated for 48 hrs by MTT assay; format: cell-based; conditions: HEK293, 48 h; summary of the method: as §3
Calf thymus DNA [25] = experiment: Binding affinity to calf thymus DNA measured every 5 mins by UV-Vis spectroscopic analysis; design: species or system Bos taurus; summary of the method: as §6
[26] = Selectivity index, ratio of IC50 for human HEK293 cells to IC50 for human DU-145 cells assessed as reduction in cell viability measured after 48 hrs by MTT assay
Calf thymus DNA [27] = experiment: Binding affinity to calf thymus DNA assessed as hyperchromicity at 10 uM measured every 5 mins by UV-Vis spectroscopic analysis; conditions: Bos taurus; summary of the method: as §6
A549 [28] = experiment: Cell cycle arrest in human A549 cells assessed as accumulation of cells at S phase at 2.8 uM measured after 48 hrs by propidium iodide staining based FACS cytometry analysis (reference value: 12.7%); format: functional
Calf thymus DNA [29] = experiment: Binding affinity to calf thymus DNA assessed as increase in viscosity at 15 uM by Ostwald viscometric analysis; conditions: Bos taurus
Summary of the method: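 Ostwald viscometer in a 25 °C water bath. CT-DNA (150 μM, in 100 mM Tris-HCl pH 7.0) was measured alone, then after mixing with compound at 15 μM. EtBr and Hoechst 33342 complexes with CT-DNA served as controls.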

A549 [30] = experiment: Cell cycle arrest in human A549 cells assessed as accumulation of cells at G0/G1 phase at 2.8 uM measured after 48 hrs by propidium iodide staining based FACS cytometry analysis (reference value: 73%); format: functional
HEK293 [31] = experiment: Cell cycle arrest in human HEK293 cells assessed as accumulation of cells at G0/G1 phase at 2.8 uM measured after 48 hrs by propidium iodide staining based FACS cytometry analysis (reference value: 64.1%); conditions: hek293, 48 h
Sus scrofa [32] = species: Sus scrofa; experiment: Inhibition of pig brain tubulin polymerization at 0.5 uM incubated for 1 hr by fluorescence based analysis relative to control; format: tissue-based; summary of the method: as §4

COc1cc(-c2nnc(-c3cn4ccccc4n3)o2)cc(OC)c1OC
Activity (Calf thymus DNA [1]): Active | Activity (A549 [2]): 86.5% | Activity (HEK293 [3]): 2.1% | selectivity ratio at 48 h [4]: 29 | Activity (Calf thymus DNA [5]): Active | Activity (HEK293 [6]): 74.5% | Activity (HEK293 [7]): 18.8% | IC50 (A549 [8]): 2.8 µM | selectivity ratio at 48 h [9]: 25.4 | inhibition (Tubulin (Homo sapiens)): Active | IC50 (PC-3): 3.5 µM | inhibition (Sus scrofa [10]): 11.5% | Activity (HEK293 [11]): 15.7% | Activity (A549 [12]): 1.3% | inhibition (Sus scrofa [13]): 21.7% | Activity (Calf thymus DNA [14]): Active | IC50 (DU-145): 4.5 µM | inhibition (Sus scrofa [15]): Dose-Dependent Effect | IC50 [16]: 3.45 µM | inhibition (Sus scrofa [17]): 81.2% | viability at 2.8 µM (A549 [18]): 4.3% | Activity (Calf thymus DNA [19]): Active | Activity (Calf thymus DNA [20]): Active | viability at 48 h, 2.8 µM [21]: 18.5% | inhibition (Sus scrofa [22]): 60.1% | Activity (A549 [23]): 17.1% | IC50 (HEK293 [24]): 89 µM | Kd (Calf thymus DNA [25]): 0.042 µM | Ratio IC50 [26]: 19.7 | Activity (Calf thymus DNA [27]): Active | Activity (A549 [28]): 6.9% | Activity (Calf thymus DNA [29]): Active | Activity (A549 [30]): 74.5% | Activity (HEK293 [31]): 63.2% | inhibition (Sus scrofa [32]): 4.6%

Cc1cccn2cc(-c3nnc(-c4ccccc4I)o3)nc12
IC50 (A549 [8]): 33.4 µM | IC50 (PC-3): 33.5 µM | IC50 (DU-145): 31.5 µM

Cc1cc(Br)c2nc(-c3nnc(-c4ccc(Cl)cc4)o3)cn2c1
IC50 (A549 [8]): 43.5 µM | IC50 (PC-3): 42 µM | IC50 (DU-145): 46 µM

Clc1ccc(-c2nnc(-c3cn4ccccc4n3)o2)cc1
IC50 (A549 [8]): 32.4 µM | IC50 (PC-3): 33.7 µM | IC50 (DU-145): 32.8 µM

Cc1cc(Br)c2nc(-c3nnc(-c4ccc(N(C)C)cc4)o3)cn2c1
IC50 (A549 [8]): 10.8 µM | IC50 (PC-3): 11.2 µM | IC50 (DU-145): 12.8 µM

Cc1cc(Br)c2nc(-c3nnc(-c4ccccc4)o3)cn2c1
IC50 (A549 [8]): 14.5 µM | IC50 (PC-3): 17.8 µM | IC50 (DU-145): 18.9 µM

Cc1cccn2cc(-c3nnc(-c4ccccc4)o3)nc12
IC50 (A549 [8]): 23.4 µM | IC50 (PC-3): 22.8 µM | IC50 (DU-145): 21.8 µM

Brc1ccc(-c2nnc(-c3cn4ccccc4n3)o2)cc1
IC50 (A549 [8]): > 50 µM | IC50 (PC-3): > 50 µM | IC50 (DU-145): > 50 µM

Cc1cc(Br)c2nc(-c3nnc(-c4ccc(Br)cc4)o3)cn2c1
IC50 (A549 [8]): 23.4 µM | IC50 (PC-3): 24.5 µM | IC50 (DU-145): 22.3 µM
